Reference: ChEMBL document CHEMBL1828538, “Synthesis and pharmacological evaluation of indole-based sigma receptor ligands” (Eur J Med Chem, 2011)
Activity calls are given as the source filed them. The rule behind the calls is not given here.

Assays:
[1] = Displacement of radioligand from adrenergic beta1 receptor assessed as 50% receptor inhibition at 10^-5 M
Procedure, shortened: (§1)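 Part of a contracted (NovaScreen) panel of 64 radioligand/enzyme assays, with the test compound run at 10⁻⁵ M and 10⁻⁷ M. Each assay was scored by whether radioligand displacement exceeded 50% at each concentration.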

[2] = target: T1, Muscarinic acetylcholine receptor M1 (Homo sapiens) (UniProt P11229); assay: Displacement of radioligand from muscarinic M1 receptor assessed as 50% receptor inhibition at 10^-5 M; procedure, shortened: as §1
T1 sequence (whole entry): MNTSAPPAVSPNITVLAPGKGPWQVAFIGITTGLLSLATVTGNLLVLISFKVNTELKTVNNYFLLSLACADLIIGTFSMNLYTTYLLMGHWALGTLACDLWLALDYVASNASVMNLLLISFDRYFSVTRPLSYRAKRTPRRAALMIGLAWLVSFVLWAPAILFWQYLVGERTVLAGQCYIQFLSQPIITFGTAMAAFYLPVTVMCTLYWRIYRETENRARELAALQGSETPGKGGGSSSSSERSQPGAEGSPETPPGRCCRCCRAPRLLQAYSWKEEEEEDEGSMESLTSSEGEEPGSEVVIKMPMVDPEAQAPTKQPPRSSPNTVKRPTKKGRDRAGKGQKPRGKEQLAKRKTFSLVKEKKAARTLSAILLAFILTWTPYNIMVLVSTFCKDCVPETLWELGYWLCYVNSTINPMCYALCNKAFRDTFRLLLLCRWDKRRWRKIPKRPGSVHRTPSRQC

[3] = target: T2, Muscarinic acetylcholine receptor M2 (Homo sapiens) (UniProt P08172); assay: Displacement of radioligand from muscarinic M2 receptor assessed as 50% receptor inhibition at 10^-5 M; procedure, shortened: as §1
T2 sequence (whole entry): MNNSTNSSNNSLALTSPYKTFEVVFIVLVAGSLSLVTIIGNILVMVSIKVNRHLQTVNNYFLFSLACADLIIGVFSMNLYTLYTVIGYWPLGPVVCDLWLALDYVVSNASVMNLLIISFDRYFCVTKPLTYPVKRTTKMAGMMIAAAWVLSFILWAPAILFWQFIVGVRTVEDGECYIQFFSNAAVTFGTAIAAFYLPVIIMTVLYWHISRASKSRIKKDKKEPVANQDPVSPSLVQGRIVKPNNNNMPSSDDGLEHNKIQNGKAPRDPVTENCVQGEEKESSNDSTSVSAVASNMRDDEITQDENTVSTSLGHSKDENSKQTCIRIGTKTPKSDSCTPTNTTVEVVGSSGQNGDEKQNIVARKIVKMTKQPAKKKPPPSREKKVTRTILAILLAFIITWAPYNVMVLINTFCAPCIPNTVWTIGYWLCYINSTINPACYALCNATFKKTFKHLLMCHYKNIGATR

[4] = Displacement of radioligand from muscarinic receptor assessed as 50% receptor inhibition at 10^-5 M; procedure, shortened: as §1
[5] = target: Mu-type opioid receptor (Homo sapiens) (UniProt P35372); assay: Displacement of radioligand from opioid mu receptor assessed as 50% receptor inhibition at 10^-5 M; procedure, shortened: as §1
[6] = Displacement of radioligand from BZT-sensitive L-type calcium channel assessed as 50% receptor inhibition at 10^-5 M; procedure, shortened: as §1
[7] = target: T3, Substance-K receptor (Homo sapiens) (UniProt P21452); assay: Displacement of radioligand from neurokinin NK2 receptor assessed as 50% receptor inhibition at 10^-5 M; procedure, shortened: as §1
T3 sequence (whole entry): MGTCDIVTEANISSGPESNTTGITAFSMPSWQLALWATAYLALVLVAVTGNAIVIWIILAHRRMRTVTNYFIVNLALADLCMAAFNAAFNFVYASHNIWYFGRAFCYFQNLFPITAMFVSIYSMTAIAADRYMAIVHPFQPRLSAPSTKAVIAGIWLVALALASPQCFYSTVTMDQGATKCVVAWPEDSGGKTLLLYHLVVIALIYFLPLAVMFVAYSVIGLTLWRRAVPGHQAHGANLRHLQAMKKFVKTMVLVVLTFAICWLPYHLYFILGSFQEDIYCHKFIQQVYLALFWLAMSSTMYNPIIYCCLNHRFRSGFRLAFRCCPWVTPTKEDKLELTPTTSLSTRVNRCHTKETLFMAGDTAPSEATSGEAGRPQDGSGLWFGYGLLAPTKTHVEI

[8] = target: Sodium-dependent dopamine transporter (Homo sapiens, UniProt Q01959); assay: Displacement of [125I]RTI-55 from human DAT expressed in HEK293 cells; format: cell-based
Procedure, shortened: (§2)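 Nonspecific binding was defined with 5 μM mazindol. Ki was determined under standard conditions and reported as mean ± SEM of replicate assays. A value >10000 nM means less than 30% radioligand displacement at that concentration.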

[9] = target: Sodium-dependent noradrenaline transporter (Homo sapiens, UniProt P23975); assay: Displacement of [125I]RTI-55 from human NET expressed in HEK293 cells; format: cell-based; procedure, shortened: as §2
[10] = target: Cannabinoid receptor 1 (Homo sapiens) (UniProt P21554); assay: Displacement of radioligand from cannabinoid CB1 receptor assessed as 50% receptor inhibition at 10^-7 M; procedure, shortened: as §1
[11] = target: Cannabinoid receptor 2 (Homo sapiens) (UniProt P34972); assay: Displacement of radioligand from cannabinoid CB2 receptor assessed as 50% receptor inhibition at 10^-7 M; procedure, shortened: as §1
[12] = Displacement of radioligand from dopamine D4.2 receptor assessed as 50% receptor inhibition at 10^-7 M; procedure, shortened: as §1
[13] = target: T1, Muscarinic acetylcholine receptor M1 (Homo sapiens); assay: Displacement of radioligand from muscarinic M1 receptor assessed as 50% receptor inhibition at 10^-7 M; procedure, shortened: as §1
[14] = target: Mu-type opioid receptor (Homo sapiens) (UniProt P35372); assay: Displacement of radioligand from opioid mu receptor assessed as 50% receptor inhibition at 10^-7 M; procedure, shortened: as §1
[15] = target: T4, Glycine receptor subunit alpha-1 (Homo sapiens) (UniProt P23415); assay: Displacement of radioligand from strychnine sensitive glycine receptor assessed as 50% receptor inhibition at 10^-7 M; procedure, shortened: as §1
T4 sequence (whole entry): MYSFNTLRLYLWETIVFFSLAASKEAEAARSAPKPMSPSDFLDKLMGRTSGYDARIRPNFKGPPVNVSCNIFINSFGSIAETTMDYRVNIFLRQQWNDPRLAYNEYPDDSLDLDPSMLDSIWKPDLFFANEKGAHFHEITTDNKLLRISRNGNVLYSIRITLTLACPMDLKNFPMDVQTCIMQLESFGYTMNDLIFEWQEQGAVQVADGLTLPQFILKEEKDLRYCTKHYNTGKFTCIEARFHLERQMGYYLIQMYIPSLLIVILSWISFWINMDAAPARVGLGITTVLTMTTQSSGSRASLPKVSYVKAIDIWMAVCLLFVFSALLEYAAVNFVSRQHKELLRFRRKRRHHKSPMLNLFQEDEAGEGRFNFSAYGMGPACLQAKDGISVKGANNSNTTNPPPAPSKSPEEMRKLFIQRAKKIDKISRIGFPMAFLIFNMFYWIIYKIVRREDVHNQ

[16] = Displacement of radioligand from sodium channel site 2 assessed as 50% receptor inhibition at 10^-7 M; procedure, shortened: as §1
[17] = target: T3, Substance-K receptor (Homo sapiens); assay: Displacement of radioligand from neurokinin NK2 receptor assessed as 50% receptor inhibition at 10^-7 M; procedure, shortened: as §1

Chain of Mu-type opioid receptor (Homo sapiens) (P35372 whole entry): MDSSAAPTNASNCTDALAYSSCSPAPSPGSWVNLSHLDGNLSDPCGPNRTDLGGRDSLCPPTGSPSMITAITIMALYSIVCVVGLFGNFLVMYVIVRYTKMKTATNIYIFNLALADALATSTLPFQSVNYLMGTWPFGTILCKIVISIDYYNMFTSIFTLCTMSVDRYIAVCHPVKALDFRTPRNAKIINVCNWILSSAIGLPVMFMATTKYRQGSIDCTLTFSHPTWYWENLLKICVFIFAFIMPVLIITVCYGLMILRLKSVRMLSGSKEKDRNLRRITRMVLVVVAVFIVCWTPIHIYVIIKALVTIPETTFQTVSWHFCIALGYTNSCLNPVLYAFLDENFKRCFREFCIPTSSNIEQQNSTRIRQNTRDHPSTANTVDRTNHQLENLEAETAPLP
Chain of Cannabinoid receptor 2 (Homo sapiens) (P34972 whole entry): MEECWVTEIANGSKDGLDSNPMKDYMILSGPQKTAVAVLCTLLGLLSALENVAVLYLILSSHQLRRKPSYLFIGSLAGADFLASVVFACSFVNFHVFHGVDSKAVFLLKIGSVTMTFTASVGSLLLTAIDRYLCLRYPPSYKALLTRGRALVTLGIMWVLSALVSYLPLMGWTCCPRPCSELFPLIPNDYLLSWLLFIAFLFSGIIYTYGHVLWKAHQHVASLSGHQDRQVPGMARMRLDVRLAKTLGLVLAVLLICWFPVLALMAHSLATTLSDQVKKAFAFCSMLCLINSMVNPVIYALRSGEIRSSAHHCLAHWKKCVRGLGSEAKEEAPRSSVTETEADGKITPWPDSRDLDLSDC
Chain of Sodium-dependent dopamine transporter (Q01959 whole entry): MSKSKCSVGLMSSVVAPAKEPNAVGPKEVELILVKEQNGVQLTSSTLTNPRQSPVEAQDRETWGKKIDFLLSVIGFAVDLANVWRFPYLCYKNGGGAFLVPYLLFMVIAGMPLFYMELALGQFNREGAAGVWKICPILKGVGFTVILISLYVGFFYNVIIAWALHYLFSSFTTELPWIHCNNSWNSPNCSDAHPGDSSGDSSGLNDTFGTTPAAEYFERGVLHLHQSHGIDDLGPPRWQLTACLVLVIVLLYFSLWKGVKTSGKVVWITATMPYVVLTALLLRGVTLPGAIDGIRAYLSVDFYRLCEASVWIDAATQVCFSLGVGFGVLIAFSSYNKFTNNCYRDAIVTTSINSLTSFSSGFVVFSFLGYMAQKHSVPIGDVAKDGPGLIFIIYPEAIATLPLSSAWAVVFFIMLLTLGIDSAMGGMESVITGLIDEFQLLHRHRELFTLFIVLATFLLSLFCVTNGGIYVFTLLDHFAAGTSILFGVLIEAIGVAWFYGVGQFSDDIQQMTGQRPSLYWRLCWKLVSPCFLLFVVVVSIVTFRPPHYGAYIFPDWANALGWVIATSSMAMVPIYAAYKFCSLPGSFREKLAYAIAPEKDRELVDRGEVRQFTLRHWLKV
Chain of Sodium-dependent noradrenaline transporter (P23975 whole entry): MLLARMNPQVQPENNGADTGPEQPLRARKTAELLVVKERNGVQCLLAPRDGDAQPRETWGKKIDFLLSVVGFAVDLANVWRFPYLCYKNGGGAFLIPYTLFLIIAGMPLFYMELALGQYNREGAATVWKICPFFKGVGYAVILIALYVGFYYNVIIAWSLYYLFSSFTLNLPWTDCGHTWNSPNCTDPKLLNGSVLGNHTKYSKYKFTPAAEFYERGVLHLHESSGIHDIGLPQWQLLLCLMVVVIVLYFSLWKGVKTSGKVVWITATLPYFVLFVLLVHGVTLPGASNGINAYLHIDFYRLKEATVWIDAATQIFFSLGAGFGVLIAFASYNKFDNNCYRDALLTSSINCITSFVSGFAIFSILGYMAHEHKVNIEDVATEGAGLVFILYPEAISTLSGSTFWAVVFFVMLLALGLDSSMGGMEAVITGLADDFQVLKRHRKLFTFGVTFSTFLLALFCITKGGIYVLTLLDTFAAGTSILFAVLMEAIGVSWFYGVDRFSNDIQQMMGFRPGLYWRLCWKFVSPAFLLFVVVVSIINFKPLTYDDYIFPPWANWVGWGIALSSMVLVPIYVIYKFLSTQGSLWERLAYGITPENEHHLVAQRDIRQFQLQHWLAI
Chain of Cannabinoid receptor 1 (Homo sapiens) (P21554 whole entry): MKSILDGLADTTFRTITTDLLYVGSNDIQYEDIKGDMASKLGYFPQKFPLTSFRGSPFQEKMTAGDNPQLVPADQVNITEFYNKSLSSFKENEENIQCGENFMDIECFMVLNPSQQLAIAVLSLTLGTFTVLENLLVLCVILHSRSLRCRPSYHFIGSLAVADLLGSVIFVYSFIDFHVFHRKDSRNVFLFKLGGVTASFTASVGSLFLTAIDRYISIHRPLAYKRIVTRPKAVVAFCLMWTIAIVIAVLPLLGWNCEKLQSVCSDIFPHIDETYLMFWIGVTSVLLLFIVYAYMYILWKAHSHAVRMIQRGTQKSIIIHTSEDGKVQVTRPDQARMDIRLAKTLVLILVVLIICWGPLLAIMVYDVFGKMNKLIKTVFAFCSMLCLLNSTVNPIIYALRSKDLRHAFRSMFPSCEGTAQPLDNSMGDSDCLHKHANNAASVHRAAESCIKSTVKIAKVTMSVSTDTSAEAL

SMILES: COc1cc2c(cc1OC)CN(CCCCn1cc(-c3ccc(F)cc3)c3ccccc31)CC2
- inhibition [1]: Active
- inhibition [2]: Active
- inhibition [3]: Active
- inhibition [4]: Active
- inhibition [5]: Active
- inhibition [6]: Active
- inhibition [7]: Active
- Ki [8]: 5 µM
- Ki [9]: 1.35 µM
- inhibition [10]: inactive
- inhibition [11]: inactive
- inhibition [12]: inactive
- inhibition [13]: inactive
- inhibition [14]: inactive
- inhibition [15]: Active
- inhibition [16]: inactive
- inhibition [17]: inactive
